High-throughput results from PubChem BioAssay.
eIF2B yeast act: modulators of yeast eIF2B activity; S. cerevisiae eIF2B-epsilon R284H, GCN4-lacZ luminescence; inhibition, % at 25 µM (by protocol); 27,000 compounds, 0.91% hits; AID 688;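 active = mutant luminescence inhibited past about 50% while wild type luminescence and mutant growth stay under set limits, limit read from the data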
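Material – yeast eIF2B-epsilon R284H mutant carrying GCN4–beta-galactosidase fusion · Medium – YPD yeast growth medium · Compound – one concentration, 25 µM, 0.25% DMSO · Times – 16 h at 30 °C exposure · Signal – Beta-Glo luminescence plus absorbance at 595 nm · Read-out – % inhibition of reporter signal and growth versus controls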
Yeast growth tox: Inhibitors of S. cerevisiae growth, toxicity. growth inhibition, % at 25 µM (by protocol). AID 685. S. cerevisiae wild-type growth, A595 turbidity, 16 h. 30,000 compounds, 0.3% hits;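 active = mutant and wild-type yeast strains alike exhibit over 30% growth inhibition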
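Schedule: 16 h growth with compound, 30 °C. System: yeast, wild-type or eIF2Bepsilon-R284H mutant. Doses: one dose, 25 µM compound[…]. Buffer or medium: YPD. Signal: turbidity measured as absorbance at 595 nm. Read-out basis: growth inhibition (%) versus cell controls and blanks.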
Each line names hits and unclear results; the compound was inactive in the other large screens. Sampled rows, rich in hits. Any-hit rate of the full collection: about 1%.

CCCCCOC(=O)c1cc(=O)[nH]c2ccccc12	none
Cc1cnc(NC(=O)CN(C)S(=O)(=O)c2ccc(Cl)cc2)s1	eIF2B yeast act 54.3
CCC(=O)N1CCc2cc(S(=O)(=O)NC(C(=O)NCc3ccccc3)C(C)C)ccc21 (configuration not stated)	eIF2B yeast act 55.1
CCN(CC)CC(O)COc1ccc2c(c1)OCO2 (configuration not stated)	none (no result: eIF2B yeast act)
CC(NC(=O)CSc1nc2ccccc2c(=O)n1CCCO)c1ccccc1 (configuration not stated)	eIF2B yeast act 52.8
CC(C)Cc1cc(C(=O)Nc2cc(C(F)(F)F)ccc2Cl)no1	none
Cc1ccc(C)c(N2CCN(S(=O)(=O)c3ccc4[nH]c(=O)c(=O)[nH]c4c3)CC2)c1	eIF2B yeast act 57.2
COc1cc(OC)c(-c2nn3c(-c4ccncc4)nnc3s2)cc1OC	none
Cn1c(/C(C#N)=C(\O)CN2CCN(Cc3ccccc3)CC2)nc2ccccc21	eIF2B yeast act 64
c1ccc(N(c2ccccc2)c2nc(N3CCCC3)nc(-n3ccnc3)n2)cc1	none
CCCCCC(=O)Nc1ccc(N2CCN(C(=O)CCC)CC2)cc1	none
CC/C(C)=C1\SC(N2CCOCC2)=NC1=O	none (no result: eIF2B yeast act)
C=CCNc1nc(-c2cccc(OC)c2O)nc2ccccc12	eIF2B yeast act 57.0
Cc1ccnc2nc(C(=O)Nc3ccc(N4CCOCC4)cc3)nn12	eIF2B yeast act 52.6
CC(C)[C@H](N)c1nnc(SC/C=C/c2ccccc2)o1	none (no result: eIF2B yeast act)
COc1cc(CN2C(=O)C(NC(=O)c3ccco3)(C(F)(F)F)C3=C2CC(C)(C)CC3=O)cc(OC)c1 (configuration not stated)	none
Cc1ccc(SCC(=O)Nc2ccccc2C(=O)O)cc1	none (no result: eIF2B yeast act)
CC(C)C1Oc2ccccc2N(CC(=O)N(Cc2ccccn2)CC2CCCO2)C1=O (configuration not stated)	eIF2B yeast act 58.9
Cc1cc(O)ccc1Nc1nc2ccccc2nc1Nc1ccc(O)cc1C	none
COC(=O)COc1ccc(S(=O)(=O)N2CCc3ccccc3C2)cc1C	none
COc1ccc(NC(=O)CCNC(=O)Cn2cnc3ccccc3c2=O)c(OC)c1	none
O=C(Nc1ccc2oc(=O)ccc2c1)c1cccnc1Cl	none
CCC(=C(c1ccc(OC)cc1)c1ccc(OC)cc1)c1cn(CC(O)CN2CCN(C)CC2)c2ccccc12 (configuration not stated)	Yeast growth tox 102
COc1ccc(Cl)cc1-n1c(N)c(C(N)=O)sc1=S	eIF2B yeast act 52.8
O=C(Nc1ccc(N2CCOCC2)cc1)c1ccncc1	none (no result: Yeast growth tox)
CCC(C)(C)n1nnnc1CN(Cc1cccs1)Cc1cc2cc(OC)ccc2[nH]c1=O	eIF2B yeast act 64.1
Cc1ccc(CN(c2ccc(C(=O)Nc3cccnc3)cc2)S(C)(=O)=O)cc1	none
COc1ccc(N/C(C)=C2/C(=O)C(=O)N(CCO)C2c2ccc([N+](=O)[O-])cc2)cc1 (configuration not stated)	none
CCC(=O)N1CCc2cc(S(=O)(=O)NC(C(=O)NCc3ccc(F)cc3)C(C)C)ccc21 (configuration not stated)	none
O=c1ccnc(S/C=C/c2ccccc2)[nH]1	eIF2B yeast act 66.4
CCC(C)(C)n1nnnc1C(c1cc(OC)ccc1OC)N1CCC(C(N)=O)CC1 (configuration not stated)	none
Cn1c(=O)c(=O)n(C)c2cc(S(=O)(=O)N3CCCCCC3)ccc21	eIF2B yeast act 58
COc1cc(OC)cc(C(C(=O)NC2CCCCC2)N(C(=O)c2ccno2)c2ccccc2)c1 (configuration not stated)	none
COc1ccc(-c2cc3nc(C)cc(N)n3n2)cc1	eIF2B yeast act 82
CCNC(=O)C1CC(=O)OC12CCCCC2 (configuration not stated)	none
c1ccc(NCn2cncn2)nc1	none
COc1ccc(Nc2nc(N3CCCCC3)nc3ccccc23)c(OC)c1	none
COc1ccc(C(=S)N2CCNCC2)cc1	none
Cc1c(O)c(CN2CCCC2)cc2c1oc(=O)c1ccccc12	eIF2B yeast act 58.1
O=C(CSc1nnc(CNc2ccc(Cl)cc2)o1)Nc1nc2c(s1)CCCC2	none
O=C(NCC1CCCO1)c1ccccc1 (configuration not stated)	none
Cc1ccc(C)c(N2CCN(S(=O)(=O)c3ccc4c(c3)CCC(=O)N4)CC2)c1	none
C=CCN(C(C)=O)C1CC(=O)N(c2ccc(OCCC)cc2)C1=O (configuration not stated)	none (no result: eIF2B yeast act)
CCN(CC)S(=O)(=O)c1ccc2oc(C(=O)NCc3ccc(C)cc3)c(C)c2c1	none
COc1ccc(-c2nnc3n2N=C(C)CS3)cc1OC	none
COc1ccc(-c2csc(NC(=O)C3CCCCN3S(=O)(=O)c3ccccc3)n2)cc1 (configuration not stated)	none
Cn1c(SC2C(=O)CC(C)(C)CC2=O)nnc1-c1ccco1	eIF2B yeast act 60.3
CCCCC(=O)Nc1ccc(N2CCN(S(C)(=O)=O)CC2)cc1	eIF2B yeast act 61.9
CC1=C(C)/C(=N\OS(=O)(=O)c2ccccc2)C=CC1=O	Yeast growth tox 100
CCOC(=O)c1ccc(Nc2nc(C)cc(=O)[nH]2)cc1	none
CCOC(=O)N1CCN(C(=O)CC(C(=O)N2CCc3ccccc32)n2ccnc2)CC1 (configuration not stated)	none
Cc1cc(Cl)ccc1N=c1ssnc1Cl	Yeast growth tox 79
CC(C)Oc1cccc(-c2nnc(SCC(=O)Nc3ccc4c(c3)OCCO4)n2N)c1	none (no result: eIF2B yeast act)
